CHOP inhibitor: CHOP inhibition in unfolded protein response; CHO-K1 CHOP-promoter luciferase, tunicamycin-induced, 15-18 h; inhibition, % at 10 µM; 220,000 compounds, 3.8% hits;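 active means compounds that reduced the stress-induced luciferase reporter signal by more than about 70% of percent inhibition, limit read from the data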;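 further: 0% = tunicamycin plus vehicle and 100% = wells without tunicamycin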
MT stabilize HCS: stabilizes microtubules in HeLa cells | HeLa tubulin immunostaining HCS, 24 h; share of cells brighter than vehicle mean+2SD | % tubulin-high responders, % at 10 µM | 200,000 compounds, 0.83% hits | AID 2205;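 active means plate Z-score above 3 for both tubulin-high and condensed-nucleus cell shares, with cell loss under 80%, at 10 µM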;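 further: anti alpha tubulin signal scored within the nucleus-defined area of each cell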
Lmaj promast: Leishmania major promastigote growth inhibition | Leishmania major promastigotes, resazurin fluorescence viability | 200,000 compounds, 9% hits | inhibition, % at 10 µM | AID 1063; in the data active means inhibition above about 50%;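 further: promastigotes grown with compound for 44 hours at 28 °C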
bCat nuc transl: modulators of beta-catenin nuclear translocation. nuclear translocation activity, % at 5 µM. AID 1665. HeLa beta-catenin nuclear translocation, immunofluorescence imaging. 190,000 compounds, 0.3% hits;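 active means nuclear translocation activity above 50% at 5 µM, with a well cell count of 50 or more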;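 further: per-cell ratio of nuclear to cytoplasmic median beta-catenin stain intensity; plate controls were DMSO negative control for no effect and GSK-3 inhibitor IX positive control for full effect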
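System: HeLa cells, endogenous beta-catenin; compound dosing: 5 µM primary single dose, 0.1% DMSO, 0.02–20 µM confirmation series; incubation: 24 h compound exposure at 37°C, 5% CO2; signal: beta-catenin immunofluorescence imaging with DAPI; evaluation: % activation, nuclear-to-cytoplasmic median beta-catenin signal ratio per cell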
Dynein cargo inh: dynein cargo transport inhibition; 220,000 compounds, 0.47% hits; AID 1381; z-score, hits read low; 3617.4 mouse cells, GR-EGFP nuclear translocation imaging; test concentration mostly 20 µM; stimulated with dexamethasone, 1 µM; hits give low values;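 active means plate z-score of nuclear minus cytoplasmic receptor signal below a set negative limit, without overly bright fluorescence or cell loss, cut at about -3.5 in these data, passing the limit was not always enough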;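 further: z-score of nuclear minus cytoplasmic ring GR-EGFP intensity difference per well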
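Buffer or medium – tet-free medium with charcoal-stripped serum · Signal – automated 10x imaging of fixed Hoechst-stained cells · Also added – dexamethasone agonist, 1.0 µM final, for 30 min · Incubation – induction 48 h, compound 1 h, agonist 30 min · Read-out – GR-EGFP nuclear translocation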
Autophagy mod: modulators of autophagy; calls only at 10 µM (by protocol); MEF GFP-LC3 puncta imaging; test concentration mostly 10 µM; 190,000 compounds, 0.98% hits;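 active means percentage of spot-positive cells more than 3 SD above its plate mean, without a fluorescence outlier flag or 80% toxicity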;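 further: spot-positive cell cutoff set from DMSO-treated cells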
Active calls of the source: *; i = inactive; · = no result given; + = active, no number. Compounds with a hit are over-represented: about 12% of the library has one in this group of screens.

SMILES | CHOP inhibitor | MT stabilize HCS | Lmaj promast | bCat nuc transl | Dynein cargo inh | Autophagy mod
CCN(CC)CC(=O)Nc1ccc2c(c1)Nc1ccccc1CC2 | 11 | 31* | 52* | 19 | -0.9 | i
CCOC(=O)c1c(N)sc(C(=O)Nc2ccccc2)c1C | -21 | 3 | 58* | -1 | -0.075 | i
NNC(=O)c1ccc(COc2ccc3c(c2)CCC3)o1 | 5 | 3 | -5 | -2 | -0.037 | i
c1coc(CNc2nc(N3CCCCC3)nc3ccccc23)c1 | -13 | 3 | 96* | -2 | -0.1 | i
COc1ccc(S(=O)(=O)N=C2C=C(C)C(=O)C(C)=C2)cc1 | -7 | 2 | -3 | 0 | -0.95 | i
COc1cccc(NC(=O)Nc2nnc(N3C(C)CCCC3C)s2)c1 (centres undefined) | 20 | · | · | 0 | -0.15 | ·
CCN(CC)S(=O)(=O)c1cc(NC(=O)C(C)N2CCN(c3ccccn3)CC2)ccc1C (centres undefined) | 23 | 2 | 11 | 0 | -1.3 | i
CCCCN(CC)Cc1ccc(CNC(=S)Nc2cccc(F)c2)o1 | 18 | 1 | 78* | -1 | -0.9 | i
Nc1nc(SCC(=O)C23CC4CC(CC(C4)C2)C3)n[nH]1 | 18 | 3 | 0 | -4 | 0.002 | i
CC1(C)C2([N+](=O)[O-])CN3CC1([N+](=O)[O-])CN(C2)C3c1ccc(O)c(O)c1 (centres undefined) | 4 | · | · | 1 | -0.57 | ·
Cc1cccc(Oc2nc(CN3CCOCC3)nc3sc4c(c23)CCCC4)c1 | 61 | 2 | 99* | -3 | -0.76 | i
Clc1ccc(Cn2c(/C=C/c3ccco3)nc3ccccc32)cc1 | -4 | 2 | 50* | 1 | -0.28 | i
Cc1ccc2[nH]c3c(c2c1)CN(C(=O)CN1c2ccc(F)cc2CCC1C)CC3 (centres undefined) | 53 | 38* | 33 | 30 | 0.38 | i
CCN1CCN(Cc2cc(=O)oc3cc4c(cc23)CCC4)CC1 | 32 | 3 | 8 | 1 | -0.77 | i
CCOC(=O)C1=C(C)N=c2s/c(=C\c3ccc(OC(C)=O)cc3)c(=O)n2C1/C=C/c1ccccc1 (centres undefined) | 25 | 3 | 100* | -2 | 2.6 | i
Cc1ccc(C)c(OCC(O)CN2CCC(C)CC2)c1C (centres undefined) | -8 | 2 | 100* | 1 | -0.65 | i
COc1ccc(CCNC(=O)C(C)Sc2ccc(C)cc2)cc1OC (centres undefined) | -14 | 4 | -1 | -1 | -0.057 | i
CC(C)(C)c1ccccc1OCC(=O)Nc1ncn[nH]1 | 38 | 2 | 3 | · | 2.1 | i
S=c1[nH]nc(Cc2noc3ccccc23)n1-c1ccccc1 | 22 | 3 | -6 | -2 | -0.47 | i
FC(F)(F)c1ccc(NC(=S)NC2CCCCC2)cc1 | 88* | 3 | 9 | -2 | -0.092 | i
CN(C)c1ccc(NC(=O)c2cn(-c3ccccc3)nc2-c2cccs2)cc1 | 10 | 2 | 6 | · | -0.092 | i
O=c1c2ccccc2nc(SCc2nnc(-c3ccccc3)o2)n1-c1ccc(F)cc1F | 19 | 2 | 78* | -3 | -0.75 | i
COc1ccccc1-n1cc(C(=O)N2CCCC(CO)(Cc3ccccc3C)C2)cn1 (centres undefined) | 11 | 3 | 19 | 1 | 1.3 | i
CCCN1C(=O)/C(=C/c2ccc(N3CCOCC3)cc2)NC1=S | -17 | 2 | 8 | -5 | 0.87 | i
Cc1ccc(C)n1-c1cccc(NC(=O)c2ccccc2)c1 | -14 | 2 | 76* | -2 | 2.5 | i
SMILES | CHOP inhibitor | MT stabilize HCS | Lmaj promast | bCat nuc transl | Dynein cargo inh | Autophagy mod
Cc1cc(C)n(/N=C/c2cccs2)c(=O)c1C#N | 17 | 3 | -6 | 0 | -0.53 | i
O=C(COc1ccccc1)NCC(=O)N/N=C/c1ccco1 | 21 | 2 | 56* | -1 | 0.2 | i
COc1ccc(/C=C2/CCc3ccccc3C2=O)cc1OC | 16 | 2 | 52* | 0 | -0.34 | i
O=C(COC(=O)/C=C/c1nc2ccccc2s1)Nc1cccc(Cl)c1Cl | 60 | 2 | 59* | · | 1.3 | i
NNC(=O)CCn1c2ccccc2c2ccccc21 | 2 | 5 | 4 | 0 | 1.8 | i
COc1ccc(N2C(=O)C(CC(=O)Nc3ccc(F)cc3)N(CCc3ccc(OC)c(OC)c3)C2=O)cc1 (centres undefined) | -5 | 3 | 6 | -4 | -0.12 | i
COc1ccc(-c2cc(-c3ccc(OC)c(OC)c3)n[nH]2)c(O)c1 | 12 | 4 | 99* | · | -0.81 | i
COc1cc(C(=O)NNC(=O)c2ccc(NC(=O)C(C)(C)C)cc2)cc(OC)c1OC | -23 | 3 | 14 | 0 | 0.22 | i
Cc1nn(-c2nc(-c3ccco3)cc(C(F)(F)F)n2)c(C)c1Cl | 88* | 1 | 6 | -3 | 0.3 | i
CCCOC(=O)c1ccc(NC(=O)c2nc3nc(C)cc(C)n3n2)cc1 | 20 | 3 | 7 | -1 | -0.073 | i
COc1ccccc1NC(=O)c1nc[nH]c1C(=O)Nc1ccccc1OC | -15 | 31* | -4 | 6 | -1.7 | i
CC(C)(C)N1CSC(=S)N(Cc2ccccc2)C1 | 1 | 3 | 91* | -2 | -1.9 | i
Cc1ccc(OCCn2cc(Br)c(=O)[nH]c2=O)cc1 | 13 | 4 | -11 | 2 | -0.42 | i
Cc1cc(N/N=C/c2ccccc2O)nc(-c2ccccc2O)n1 | 75* | 2 | 53* | 0 | 0.63 | i
COc1ccc(NS(=O)(=O)c2cccc(C(=O)O)c2)cc1 | 28 | 5 | -5 | -6 | -0.38 | i
CCOC(=O)C1(CCCc2ccccc2)CCN(Cc2cnc(C)s2)CC1 | 28 | 3 | 77* | -2 | -0.82 | i
CCOC(=O)C1=C(N)n2c(s/c(=C\c3cccs3)c2=O)=C(C(=O)OCC)C1c1cccs1 (centres undefined) | · | 45* | -4 | 99* | 0.41 | i
O=c1[nH]ncc(NCc2ccc(Cl)cc2)c1Cl | 13 | 2 | -3 | 1 | -0.51 | i
O=C(Cn1nc(Cc2ccncc2)c2ccccc2c1=O)Nc1cccnc1Cl | -8 | · | · | 2 | 1.8 | ·
COc1cc(/C=N/NC(=O)c2cccc([N+](=O)[O-])c2)cc(OC)c1O | -1 | 5 | 10 | 0 | -1.5 | i
O=C(CSc1nnnn1-c1ccc2c(c1)OCCO2)N1CCN(C(=O)c2ccco2)CC1 | 48 | 1 | 10 | 2 | -0.83 | i

High-throughput results deposited in PubChem BioAssay by several laboratories.
